Measurements published in ChEMBL document CHEMBL3608246, “Novel benzidine and diaminofluorene prolinamide derivatives as potent hepatitis C virus NS5A inhibitors” (Eur J Med Chem, 2015).
Each block holds one compound with its values, some of them ahead of it. The source made the active and inactive calls. The rule behind the calls is not given here.

Columns and labels:
Cytochrome P450 3A4 = Cytochrome P450 3A4 (Homo sapiens, UniProt P08684); assay: Inhibition of human CYP3A4 by luminometry; type: ADME
How it was run: (§1)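 Human CYP1A2, 2C9, 2C19, 2D6 and 3A4 inhibition by P450-Glo luminescent assay per kit protocol; compounds at 100, 50, 10, 5, 1, 0.1 and 0.01 µM; luminometer read-out.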

[1] = Stability in rat plasma assessed as compound remaining t 100 uM after 0.5 hrs by LC-MS/MS method; type: ADME, cell-free; settings: read-out: Stability
How it was run: (§2)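 Rat plasma pre-warmed 5 min at 37 °C, mixed with test compound from 100 µM stock (3 into 297 parts), incubated at 37 °C; sampled at 0, 15, 30, 60, 120 min, acetonitrile-precipitated, centrifuged 10 min, supernatant analysed by LC-MS/MS.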

[2] = Half life in Sprague-Dawley rat at 5 mg/kg, iv by LC/MS/MS method; type: ADME, organism-based; settings: in vivo
How it was run: (§3)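 Sprague-Dawley rats, 2 male and 1 female per compound per route, parallel design. Vehicle 5% DMSO, 10% solutol, 85% HPBCD; IV 5 mg/kg bolus via tail vein, oral 10 mg/kg. Blood into K2-EDTA tubes at several time points, centrifuged, plasma analysed by LC/MS/MS; non-compartmental analysis.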

Cytochrome P450 1A2 = target: T1, Cytochrome P450 1A2 (Homo sapiens, UniProt P05177); assay: Inhibition of human CYP1A2 by luminometry; type: ADME; how it was run: as §1
T1 sequence (P05177 whole entry): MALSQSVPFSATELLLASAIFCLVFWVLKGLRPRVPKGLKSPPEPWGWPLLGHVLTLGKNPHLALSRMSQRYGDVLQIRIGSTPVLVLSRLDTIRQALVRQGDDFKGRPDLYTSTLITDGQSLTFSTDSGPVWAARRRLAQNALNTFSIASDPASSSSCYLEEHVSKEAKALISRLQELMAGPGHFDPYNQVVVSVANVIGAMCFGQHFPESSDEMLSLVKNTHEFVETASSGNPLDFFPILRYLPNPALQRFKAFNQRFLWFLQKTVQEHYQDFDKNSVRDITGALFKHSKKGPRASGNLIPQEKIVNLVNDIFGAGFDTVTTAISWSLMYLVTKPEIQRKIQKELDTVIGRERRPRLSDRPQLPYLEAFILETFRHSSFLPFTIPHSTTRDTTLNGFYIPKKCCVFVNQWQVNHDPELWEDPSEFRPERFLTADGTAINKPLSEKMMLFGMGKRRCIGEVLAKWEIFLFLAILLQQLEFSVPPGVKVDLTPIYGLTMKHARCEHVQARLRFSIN

Cytochrome P450 2C9 = Cytochrome P450 2C9 (Homo sapiens, UniProt P11712); assay: Inhibition of human CYP2C9 by luminometry; type: ADME; how it was run: as §1
[3] = Stability in rat plasma assessed as compound remaining at 100 uM after 2 hrs by LC-MS/MS method; type: ADME, cell-free; settings: read-out: Stability; how it was run: as §2
[4] = Stability in rat plasma assessed as compound remaining at 100 uM after 1 hr by LC-MS/MS method; type: ADME, cell-free; settings: read-out: Stability; how it was run: as §2
[5] = Half life in Sprague-Dawley rat at 10 mg/kg, po by LC/MS/MS method; type: ADME, organism-based; settings: in vivo; how it was run: as §3
hERG (KCNH2) = hERG (KCNH2) (Homo sapiens, UniProt Q12809); assay: Inhibition of human ERG at 10 uM by fluorescence polarization assay based ligand binding assay
Hepatitis C virus [6] = assay: Antiviral activity against HCV genotype 1b NK/R2AN infected in human Huh7.5.1 cells assessed as reduction in virus replication by luciferase reporter gene assay; type: functional, organism-based, Hepacivirus hominis, subtype 1b NK/R2AN, Huh-7
Cytochrome P450 2D6 = Cytochrome P450 2D6 (Homo sapiens, UniProt P10635); assay: Inhibition of human CYP2D6 by luminometry; type: ADME; how it was run: as §1
Cytochrome P450 2C19 = Cytochrome P450 2C19 (Homo sapiens, UniProt P33261); assay: Inhibition of human CYP2C19 by luminometry; type: ADME; how it was run: as §1
[7] = Stability in human liver microsomes assessed as compound remaining at 1 uM after 0.5 hrs by LC-MS/MS method; type: ADME; settings: read-out: Stability
How it was run: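 Pooled human liver microsomal fraction with β-NADPH, compound at 1 µM, incubated over 30 min; remaining compound in supernatant quantified by LC-MS/MS.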

[8] = Oral bioavailability in Sprague-Dawley rat at 10 mg/kg by LC/MS/MS method; type: ADME, organism-based; settings: in vivo; how it was run: as §3
Hepatitis C virus [9] = assay: Antiviral activity against HCV genotype 2a JFH5a infected in human Huh7.5.1 cells transfected with JFH5a-Rluc-ad34 assessed as reduction in virus proliferation by luciferase reporter gene assay; type: functional, cell-based, Hepacivirus hominis, Huh-7
[10] = Cytotoxicity against human Huh7.5.1 cells; type: cell-based, Huh-7
Hepatitis C virus [11] = assay: Antiviral activity against HCV genotype 1b NK/R2AN infected in human Huh7.5.1 cells expressing NS5A L31V mutant assessed as reduction in virus replication at 100 pM to 1 uM by luciferase reporter gene assay; type: functional, organism-based; settings: Hepacivirus hominis, subtype 1b NK/R2AN, Huh-7
How it was run: (§4)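 Daclatasvir-resistant NS5A mutant RNAs were transcribed in vitro and electroporated into Huh7.5.1 cells grown in 12-well plates. At 4 h post-transfection, medium was replaced with DMEM containing serially diluted compounds. Cells were harvested 3 days later and Renilla luciferase activity was measured and normalized to mock-treated cells.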

Hepatitis C virus [12] = assay: Antiviral activity against HCV genotype 1b NK/R2AN infected in human Huh7.5.1 cells expressing NS5A Y93H mutant assessed as reduction in virus replication at 100 pM to 1 uM by luciferase reporter gene assay; type: functional, organism-based; settings: Hepacivirus hominis, subtype 1b NK/R2AN, Huh-7; how it was run: as §4
Hepatitis C virus [13] = assay: Antiviral activity against HCV genotype 1b NK/R2AN infected in human Huh7.5.1 cells assessed as reduction in virus replication in presence of 123 nM NS5B polymerase inhibitor sofosbuvir by luciferase reporter gene assay; type: functional, organism-based; settings: Hepacivirus hominis; subtype 1b NK/R2AN; Huh-7
Salmonella typhimurium = assay: Genotoxicity in Salmonella typhimurium TA98 assessed as induction of revertant colonies at 1 ug/plate in absence of S9 mix by Ames test relative untreated control; type: toxicity, organism-based; settings: salmonella enterica subsp. enterica serovar typhimurium
[14] = Hepatitis C virus, subtype 1b NK/R2AN, Huh-7
[15] = Hepatitis C virus, genotype 2a JFH5a, Huh-7

Sequence of Cytochrome P450 2C9 (P11712 whole entry): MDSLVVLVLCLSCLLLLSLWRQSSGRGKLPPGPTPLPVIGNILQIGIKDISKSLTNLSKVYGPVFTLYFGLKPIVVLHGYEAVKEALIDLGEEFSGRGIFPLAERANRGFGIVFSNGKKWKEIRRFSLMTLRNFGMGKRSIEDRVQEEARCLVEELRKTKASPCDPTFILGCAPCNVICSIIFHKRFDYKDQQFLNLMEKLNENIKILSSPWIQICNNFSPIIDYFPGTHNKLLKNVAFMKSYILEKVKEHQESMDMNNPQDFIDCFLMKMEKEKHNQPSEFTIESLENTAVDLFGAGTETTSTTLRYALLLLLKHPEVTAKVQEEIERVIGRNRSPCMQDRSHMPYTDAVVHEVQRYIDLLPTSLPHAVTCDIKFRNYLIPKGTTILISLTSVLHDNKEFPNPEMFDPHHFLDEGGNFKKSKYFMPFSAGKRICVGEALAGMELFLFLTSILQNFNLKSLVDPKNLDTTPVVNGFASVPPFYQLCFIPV
Sequence of Cytochrome P450 3A4 (P08684 whole entry): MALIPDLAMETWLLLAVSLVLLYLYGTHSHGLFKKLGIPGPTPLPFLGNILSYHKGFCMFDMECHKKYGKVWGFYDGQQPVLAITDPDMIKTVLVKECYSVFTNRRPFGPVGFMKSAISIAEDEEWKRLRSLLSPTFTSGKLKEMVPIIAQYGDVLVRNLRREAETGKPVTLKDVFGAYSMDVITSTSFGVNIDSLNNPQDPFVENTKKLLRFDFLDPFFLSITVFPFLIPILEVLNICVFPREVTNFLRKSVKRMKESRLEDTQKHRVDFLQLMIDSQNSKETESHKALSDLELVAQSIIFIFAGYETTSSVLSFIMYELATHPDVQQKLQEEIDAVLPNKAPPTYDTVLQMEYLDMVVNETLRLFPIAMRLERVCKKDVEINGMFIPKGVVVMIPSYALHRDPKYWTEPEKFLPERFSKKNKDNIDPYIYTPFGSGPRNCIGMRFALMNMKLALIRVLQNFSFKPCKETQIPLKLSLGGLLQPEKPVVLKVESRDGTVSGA
Sequence of hERG (KCNH2) (Q12809 whole entry): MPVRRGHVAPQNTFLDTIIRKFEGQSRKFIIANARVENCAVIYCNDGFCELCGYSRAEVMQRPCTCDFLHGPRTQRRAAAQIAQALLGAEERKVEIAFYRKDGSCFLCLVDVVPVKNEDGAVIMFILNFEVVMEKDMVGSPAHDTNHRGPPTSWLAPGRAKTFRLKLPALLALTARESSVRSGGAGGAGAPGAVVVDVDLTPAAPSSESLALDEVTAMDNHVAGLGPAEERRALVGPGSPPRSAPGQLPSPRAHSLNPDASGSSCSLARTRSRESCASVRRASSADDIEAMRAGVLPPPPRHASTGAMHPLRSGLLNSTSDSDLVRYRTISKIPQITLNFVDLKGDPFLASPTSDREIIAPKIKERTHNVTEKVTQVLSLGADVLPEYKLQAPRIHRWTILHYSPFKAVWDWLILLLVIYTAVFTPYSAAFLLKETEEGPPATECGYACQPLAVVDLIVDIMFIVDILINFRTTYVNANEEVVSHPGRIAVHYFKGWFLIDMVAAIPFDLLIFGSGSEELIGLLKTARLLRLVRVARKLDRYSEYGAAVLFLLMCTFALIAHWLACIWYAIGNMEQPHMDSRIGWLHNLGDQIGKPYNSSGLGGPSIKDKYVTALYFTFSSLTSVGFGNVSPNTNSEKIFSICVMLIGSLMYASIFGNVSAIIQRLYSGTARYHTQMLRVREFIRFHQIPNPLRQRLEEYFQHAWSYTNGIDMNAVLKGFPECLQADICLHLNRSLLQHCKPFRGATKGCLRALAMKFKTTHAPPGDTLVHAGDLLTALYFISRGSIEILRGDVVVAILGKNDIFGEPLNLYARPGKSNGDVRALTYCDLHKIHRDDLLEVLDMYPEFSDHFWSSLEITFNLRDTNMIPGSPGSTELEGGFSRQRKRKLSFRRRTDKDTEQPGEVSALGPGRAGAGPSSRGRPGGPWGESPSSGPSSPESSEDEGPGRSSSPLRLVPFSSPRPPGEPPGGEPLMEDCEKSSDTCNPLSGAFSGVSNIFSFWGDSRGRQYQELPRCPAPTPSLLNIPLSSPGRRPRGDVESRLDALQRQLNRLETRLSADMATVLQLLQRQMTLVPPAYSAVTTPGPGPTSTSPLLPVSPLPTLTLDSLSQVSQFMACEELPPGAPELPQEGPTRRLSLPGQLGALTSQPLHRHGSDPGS
Sequence of Cytochrome P450 2D6 (P10635 whole entry): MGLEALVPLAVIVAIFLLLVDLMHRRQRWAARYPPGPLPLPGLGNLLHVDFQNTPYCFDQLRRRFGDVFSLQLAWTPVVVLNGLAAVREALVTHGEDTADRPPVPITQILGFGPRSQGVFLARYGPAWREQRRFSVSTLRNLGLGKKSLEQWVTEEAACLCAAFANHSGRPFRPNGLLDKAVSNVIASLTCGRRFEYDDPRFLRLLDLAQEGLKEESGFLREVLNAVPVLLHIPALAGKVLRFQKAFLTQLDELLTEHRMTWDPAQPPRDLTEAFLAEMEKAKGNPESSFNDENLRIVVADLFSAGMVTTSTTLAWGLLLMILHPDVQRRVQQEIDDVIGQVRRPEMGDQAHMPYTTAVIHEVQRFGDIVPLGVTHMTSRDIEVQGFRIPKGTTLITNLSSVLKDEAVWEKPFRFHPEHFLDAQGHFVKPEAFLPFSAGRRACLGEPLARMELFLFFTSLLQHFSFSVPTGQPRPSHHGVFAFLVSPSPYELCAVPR
Sequence of Cytochrome P450 2C19 (P33261 whole entry): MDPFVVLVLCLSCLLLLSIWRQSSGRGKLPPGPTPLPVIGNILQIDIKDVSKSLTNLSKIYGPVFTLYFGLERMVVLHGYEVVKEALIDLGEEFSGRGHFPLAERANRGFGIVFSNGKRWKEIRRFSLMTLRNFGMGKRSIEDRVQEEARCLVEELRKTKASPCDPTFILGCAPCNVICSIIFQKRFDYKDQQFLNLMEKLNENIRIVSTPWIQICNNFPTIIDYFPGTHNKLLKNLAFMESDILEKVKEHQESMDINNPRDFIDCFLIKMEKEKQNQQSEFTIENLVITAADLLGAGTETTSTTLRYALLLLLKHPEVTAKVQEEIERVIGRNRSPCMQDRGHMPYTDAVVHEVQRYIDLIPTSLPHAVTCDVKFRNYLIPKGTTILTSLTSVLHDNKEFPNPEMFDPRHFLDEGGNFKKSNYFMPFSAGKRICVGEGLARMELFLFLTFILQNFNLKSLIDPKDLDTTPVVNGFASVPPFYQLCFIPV

EC50 (Cytochrome P450 3A4): 2460 nM
remaining at 0.5 h, 100 µM [1]: 65%
half-life [2]: 0.88 h
EC50 (Cytochrome P450 1A2): > 100000 nM
EC50 (Cytochrome P450 2C9): 87.7 nM
remaining at 2 h, 100 µM [3]: 63%
remaining at 1 h, 100 µM [4]: 61%
half-life [5]: 2.34 h
EC50 (Hepatitis C virus [6]; [14]): 0.005 nM
EC50 (Cytochrome P450 2D6): 4940 nM
EC50 (Cytochrome P450 2C19): 724 nM
remaining at 0.5 h, 1 µM [7]: 97%
bioavailability [8]: 3.12%
SMILES: COC(=O)N[C@@H](C(=O)N1CCC[C@H]1C(=O)Nc1ccc(-c2ccc(NC(=O)[C@@H]3CCCN3C(=O)[C@H](NC(=O)OC)c3ccccc3)cc2F)c(F)c1)c1ccccc1
inhibition at 10 µM (hERG (KCNH2)): < 1%
EC50 (Hepatitis C virus [9]; [15]): 0.16 nM
CC50 [10]: > 25000 nM

EC50 (Cytochrome P450 3A4): 3990 nM
remaining at 0.5 h, 100 µM [1]: 72%
half-life [2]: 1.55 h
EC50 (Cytochrome P450 1A2): 23900 nM
EC50 (Cytochrome P450 2C9): 116 nM
remaining at 2 h, 100 µM [3]: 70%
remaining at 1 h, 100 µM [4]: 75%
half-life [5]: 6.37 h
EC50 (Hepatitis C virus [6]; [14]): 0.007 nM
EC50 (Cytochrome P450 2D6): 41200 nM
EC50 (Cytochrome P450 2C19): 1040 nM
remaining at 0.5 h, 1 µM [7]: 96%
bioavailability [8]: 4.99%
SMILES: COC(=O)N[C@@H](C(=O)N1CCC[C@H]1C(=O)Nc1ccc(-c2ccc(NC(=O)[C@@H]3CCCN3C(=O)[C@H](NC(=O)OC)c3ccccc3)cc2Cl)c(Cl)c1)c1ccccc1
inhibition at 10 µM (hERG (KCNH2)): 5.8%
EC50 (Hepatitis C virus [9]; [15]): 0.01 nM
CC50 [10]: > 25000 nM

SMILES: COC(=O)N[C@H](C(=O)N1CCC[C@H]1c1ncc(-c2ccc(-c3ccc(-c4cnc([C@@H]5CCCN5C(=O)[C@@H](NC(=O)OC)C(C)C)[nH]4)cc3)cc2)[nH]1)C(C)C
inhibition (Hepatitis C virus [11]): Active
inhibition (Hepatitis C virus [12]): Active

EC50 (Cytochrome P450 3A4): 1030 nM
half-life [2]: 1.62 h
EC50 (Cytochrome P450 1A2): > 100000 nM
EC50 (Cytochrome P450 2C9): 269 nM
half-life [5]: 4.45 h
EC50 (Hepatitis C virus [6]; [14]): 0.004 nM
EC50 (Cytochrome P450 2D6): > 100000 nM
EC50 (Cytochrome P450 2C19): 2940 nM
remaining at 0.5 h, 1 µM [7]: 95%
bioavailability [8]: 13.8%
SMILES: COC(=O)N[C@@H](C(=O)N1CCC[C@H]1C(=O)Nc1ccc2c(c1)C(C)(C)c1cc(NC(=O)[C@@H]3CCCN3C(=O)[C@H](NC(=O)OC)c3ccccc3)ccc1-2)c1ccccc1
inhibition at 10 µM (hERG (KCNH2)): 25.7%
EC50 (Hepatitis C virus [9]; [15]): 0.02 nM
CC50 [10]: > 25000 nM

EC50 (Hepatitis C virus [6]; huh-7): 2.4 nM
SMILES: COC(=O)N[C@@H](C(=O)N1CCC[C@H]1C(=O)Nc1ccc(-c2ccc(NC(=O)[C@@H]3CCCN3C(=O)[C@H](NC(=O)OC)c3ccccc3)cc2C(F)(F)F)c(C(F)(F)F)c1)c1ccccc1 (stereo in doubt; form 3)
EC50 (Hepatitis C virus [9]; huh-7): 24.6 nM

EC50 (Hepatitis C virus [6]; [14]): 7.4 nM
SMILES: COC(=O)N[C@@H](C(=O)N1CCC[C@H]1C(=O)Nc1ccc(-c2ccc(NC(=O)[C@@H]3CCCN3C(=O)[C@H](NC(=O)OC)c3ccccc3)c(C)c2)cc1C)c1ccccc1
EC50 (Hepatitis C virus [9]; [15]): 193 nM
CC50 [10]: > 25000 nM

SMILES: COC(=O)N[C@@H](C(=O)N1CCC[C@H]1C(=O)Nc1ccc(-c2ccc(NC(=O)[C@@H]3CCCN3C(=O)[C@H](NC(=O)OC)c3ccccc3)cc2C(F)(F)F)c(C(F)(F)F)c1)c1ccccc1 (stereo in doubt; form 1)
Activity (Hepatitis C virus [13]): Active

EC50 (Hepatitis C virus [6]; [14]): 0.044 nM
SMILES: COC(=O)N[C@@H](C(=O)N1CC(=O)C[C@H]1C(=O)Nc1ccc(-c2ccc(NC(=O)[C@@H]3CC(=O)CN3C(=O)[C@H](NC(=O)OC)c3ccccc3)cc2)cc1)c1ccccc1
EC50 (Hepatitis C virus [9]; [15]): 0.26 nM
CC50 [10]: > 25000 nM

SMILES: O=[N+]([O-])c1ccc2c(c1)Cc1ccccc1-2 [2-NITROFLUORENE]
fold change (FC) (Salmonella typhimurium): 10.2

EC50 (Hepatitis C virus [6]; [14]): 0.007 nM
SMILES: COC(=O)N[C@@H](C(=O)N1CCC[C@H]1C(=O)Nc1ccc(-c2ccc(NC(=O)[C@@H]3CCCN3C(=O)[C@H](NC(=O)OC)c3ccccc3)cc2Br)c(Br)c1)c1ccccc1
EC50 (Hepatitis C virus [9]; [15]): 0.01 nM
CC50 [10]: > 25000 nM

EC50 (Hepatitis C virus [6]; [14]): 370 nM
SMILES: COC(=O)N[C@@H](C(=O)N1CCCC[C@@H]1C(=O)Nc1ccc(-c2ccc(NC(=O)[C@H]3CCCCN3C(=O)[C@H](NC(=O)OC)c3ccccc3)cc2)cc1)c1ccccc1
EC50 (Hepatitis C virus [9]; [15]): 419 nM
CC50 [10]: > 25000 nM
